Experimental data as given in PubChem BioAssay AID504649 (Molecular Libraries Program, Specialized Chemistry Center, …, 2011).
pIC50: −log10 of the molar value. Activity calls are given as the source filed them.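 The calls were made as follows: active = half-maximal inhibitory concentration IC50 of 10 µM or lower; inactive = the rest.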

Molecular target: Transitional endoplasmic reticulum ATPase (Homo sapiens) (UniProt P55072)
Assay: p97-dependent UbG76V-GFP degradation inhibitors in cells, SAR follow-up, imaging, HeLa, round 3 (AID 504649)
Conditions: for inhibition: at 20 µM (top of the series)
In short: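 Assay system: HeLa cells expressing UbG76V-GFP proteasome degradation reporter; times: MG132 pre-treatment 1 h, GFP imaging 70–170 min into chase; measured by: imaged GFP fluorescence intensity, ~500 cells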

Transitional endoplasmic reticulum ATPase (Homo sapiens), sequence (P55072 whole entry, looked up): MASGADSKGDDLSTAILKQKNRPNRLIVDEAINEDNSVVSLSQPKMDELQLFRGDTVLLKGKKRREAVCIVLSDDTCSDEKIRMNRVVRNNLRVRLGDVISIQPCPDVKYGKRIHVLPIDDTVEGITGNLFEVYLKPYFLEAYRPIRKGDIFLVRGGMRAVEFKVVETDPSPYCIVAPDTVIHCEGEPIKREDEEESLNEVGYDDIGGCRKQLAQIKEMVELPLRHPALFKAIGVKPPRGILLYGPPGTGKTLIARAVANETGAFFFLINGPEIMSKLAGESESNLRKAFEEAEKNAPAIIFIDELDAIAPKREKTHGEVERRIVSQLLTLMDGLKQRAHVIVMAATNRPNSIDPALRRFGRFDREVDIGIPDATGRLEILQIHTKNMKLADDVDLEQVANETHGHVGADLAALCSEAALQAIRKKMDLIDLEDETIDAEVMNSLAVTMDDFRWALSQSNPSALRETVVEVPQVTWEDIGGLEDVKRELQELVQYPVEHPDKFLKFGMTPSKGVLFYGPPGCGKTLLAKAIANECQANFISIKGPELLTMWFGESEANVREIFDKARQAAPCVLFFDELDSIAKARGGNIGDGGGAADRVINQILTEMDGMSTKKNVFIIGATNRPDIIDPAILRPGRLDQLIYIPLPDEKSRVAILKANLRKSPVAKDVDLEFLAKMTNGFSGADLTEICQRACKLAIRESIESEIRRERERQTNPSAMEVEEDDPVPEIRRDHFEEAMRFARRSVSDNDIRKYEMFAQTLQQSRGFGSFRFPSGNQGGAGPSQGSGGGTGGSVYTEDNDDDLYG

SMILES	pIC50	IC50	inhibition
COc1ccc(-c2cccc3c(NCc4ccccc4)nc(N4CCOc5ccccc54)nc23)cc1	5.05		
COc1cccc2c(NCc3ccccc3)nc(N3CCNc4ccccc43)nc12	5.43		
COc1cccc2c(NCc3ccccc3)nc(-n3c(N)nc4c(C)cccc43)nc12	5.59		
COc1cccc2c(NCc3ccccc3N(C)C)nc(N3CCOc4ccccc43)nc12	5.35		
COc1cccc2c(NCc3ccccc3)nc(NC(C)c3ccccc3)nc12 (stereo not given)	5.68		
c1ccc2c(c1)OCCN2c1nc(N2CCOc3ccccc32)c2ccccc2n1	5.09		
COc1cccc2c(NCc3ccccc3)nc(Nc3nc4ccccc4n3C)nc12	5.11		
Nc1nc2ccccc2n1-c1nc2c(c(NCc3ccccc3)n1)CCCC2	5.74		
OCCOc1cccc2c(NCc3ccccc3)nc(N3CCOc4ccccc43)nc12	5.42		
COc1ccc2c(c1)nc(N)n2-c1nc(NCc2ccccc2)c2cccc(OC)c2n1	6.02		
Nc1nc2ccccc2n1-c1nc(NCc2ccccc2)c2ccccc2n1	5.54		
Cc1nc(N2CCOc3ccccc32)nc(NCc2ccccc2)c1C		inactive	
c1ccc(CNc2nc(N3CCOc4ccccc43)nc3ccsc23)cc1	5.19		
COc1cccc2c(NCc3cccc(N(C)C)c3)nc(N3CCOc4ccccc43)nc12		inactive	
COc1cccc2c(NCc3ccccc3)nc(NCc3cccs3)nc12	5.74		
COc1cccc2c(NCc3ccccc3)nc(NCC3CCCCC3)nc12	5.38		
COc1cccc2c(NCc3cncs3)nc(N3CCOc4ccccc43)nc12		> 20 µM (inactive)	
COc1cccc2c(NCc3ccccc3)nc(-n3c(N)nc4cc(F)ccc43)nc12	5.17		
COc1cccc2c(NCc3ccccc3)nc(Nc3nc4ccccc4s3)nc12		inactive	
COc1cccc2c(NCc3ccccc3)nc(Nc3ccccc3O)nc12	5.55		
COc1cccc2c(NCc3ccccc3)nc(N(C)Cc3ccccc3)nc12		> 20 µM (inactive)	
N#CCOc1cccc2c(NCc3ccccc3)nc(N3CCOc4ccccc43)nc12	5.11		
COc1cccc2c(NCc3ccccc3O)nc(N3CCOc4ccccc43)nc12	5.22		
COc1cccc2c(NCc3ccccc3)nc(N3CCN(C)c4ccccc43)nc12	5.11		
COc1cccc2c(NCc3ccccc3)nc(-n3c(N)nc4cc(C)c(C)cc43)nc12			inactive
COc1cccc2c(NCc3ccccn3)nc(N3CCNc4ccccc43)nc12		inactive	
COc1cccc2c(NCc3ccc(O)cc3)nc(N3CCOc4ccccc43)nc12	5.14		
Oc1cccc2c(NCc3ccccc3)nc(N3CCOc4ccccc43)nc12	5.11		

SMILES	pIC50	IC50	inhibition
CC(C)Nc1nc(Nc2cccc(Cl)c2)nc2ccccc12		inactive	
COc1cccc2c(NCc3ccccc3)nc(-n3c(N)nc4cc(Cl)c(Cl)cc43)nc12		> 20 µM (inactive)	
c1ccc(CNc2nc(N3CCOc4ccccc43)nc3c(-c4ccccc4)cccc23)cc1	5.30		
COc1cccc2c(NCc3ccccc3)nc(N3CCOc4ccccc43)nc12	5.48		
COc1cccc2c(NCc3ccccc3)nc(N3CCN(C(C)=O)c4ccccc43)nc12	5.10		
c1ccc(CNc2nc(N3CCc4ccccc4C3)nc3ccccc23)cc1	5.15		
c1ccc(CNc2nc(N3CCOc4ccccc43)nc3c2CCCC3)cc1	5.46		
COc1cccc2c(NCc3ccccc3)nc(-n3c(N)nc4ccccc43)nc12	6.05		
COc1cccc2c(NCc3ccccc3)nc(N3CCN(C(C)=O)CC3)nc12		> 20 µM (inactive)	
COc1cccc2c(NCc3ccccn3)nc(N3CCOc4ccccc43)nc12		inactive	
COc1cccc2c(NCc3ccccc3)nc(NC(N)=O)nc12			inactive
COc1cccc2c(NCc3ccccc3)nc(Nc3cccc(Cl)c3)nc12	5.27		
COc1cccc2c(NCc3ccccc3)nc(NCc3cncs3)nc12		inactive	
COc1cccc2c(NCc3ccccc3)nc(-n3c(N)nc4cc(C)ccc43)nc12	5.60		
COc1cccc2c(NCc3ccccc3)nc(Nc3cc(C)cc(F)c3)nc12	5.15		
COc1cccc2c(NCc3ccccc3)nc(-n3c(=O)oc4ccccc43)nc12	5.30		
CCN(CC)CCOc1cccc2c(NCc3ccccc3)nc(N3CCOc4ccccc43)nc12	5.28		
COc1cccc2c(NCc3ccccc3)nc(-n3c(N)nc4c(F)cccc43)nc12	5.27		
Nc1nc2ccccc2n1-c1nccc(NCc2ccccc2)n1		inactive	
COc1cccc2c(NCc3ccccc3)nc(-n3cnc4ccccc43)nc12			inactive
COc1cccc2c(NCC3CCCCC3)nc(N3CCOc4ccccc43)nc12	5.09		
COc1cccc2c(NCc3cccs3)nc(N3CCOc4ccccc43)nc12	5.52		
COc1cccc2c(NCc3ccc(F)cc3)nc(N3CCOc4ccccc43)nc12	5.43		
COCCOc1cccc2c(NCc3ccccc3)nc(N3CCOc4ccccc43)nc12	5.19		
CN(c1ccccc1)c1nc(NCc2ccccc2)c2ccccc2n1	5.04		
Clc1ccccc1-c1nc(N2CCCc3ccccc32)c2ccccc2n1		inactive	
COc1cccc2c(NCc3ccccc3)nc(Nc3cccc(F)c3)nc12	5.32		
